{"source": "ChEMBL document CHEMBL1806391", "about": "“Synthesis and biological evaluation of novel 5-alkyl-2-arylthio-6-((3,4-dihydroquinolin-1(2H)-yl)methyl)pyrimidin-4(3H)-ones as potent non-nucleoside HIV-1 reverse transcriptase inhibitors” (Bioorg Med Chem, 2011)", "key": {"[1]": {"target": "Human immunodeficiency virus type 1 reverse transcriptase (Human immunodeficiency virus 1, UniProt Q72547)", "test": "Inhibition of HIV1 wild type RT using poly(rA)/oligo(dT)15 homopolymer template after 1 hrs by ELISA", "summary_of_the_method": "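Wild-type HIV-1 RT was run on a poly(rA)/oligo(dT)₁₅ template, with oligo(dT) immobilized on plates and biotin-dUTP incorporated, 1 h at 37 °C. After Tris-HCl pH 7.5 washes, incorporated biotin was detected colorimetrically by streptavidin–alkaline phosphatase with PNPP (1 mg/mL, pH 9.5), 30 min at 37 °C, stopped with 0.5 M NaOH.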"}, "[2]": {"test": "Selectivity index, ratio of CC50 for human MT4 cells to EC50 for wild type Human immunodeficieny virus 1 3B infected in human MT4 cells", "type": "toxicity, cell-based", "conditions": "read-out: Ratio CC50/EC50", "summary_of_the_method": "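SI is CC₅₀ in mock-infected MT-4 cells divided by EC₅₀ against HIV-1 IIIB, both from 5-day MTT assays in triplicate wells.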"}, "[3]": {"test": "Cytotoxic activity against human MT4 cells assessed as viability of mock-infected cells after 5 days by MTT assay", "type": "cell-based", "summary_of_the_method": "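Mock-infected, exponentially growing MT-4 cells (6 × 10⁵ cells/mL) were exposed to serial fivefold compound dilutions in triplicate wells. After 5 days, viability was read by MTT formazan absorbance at 540 and 690 nm. CC₅₀ is the concentration that lowered OD540 of the mock-infected control by 50%, using the median OD of three wells.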"}, "[4]": {"test_system": "Human immunodeficiency virus 1", "test": "Antiviral activity against wild type Human immunodeficiency virus 1 3B infected in human MT4 cells assessed as protection against virus-induced cytotoxicity after 5 days by MTT assay", "type": "functional, organism-based", "conditions": "MT4, 120 h", "summary_of_the_method": "(§1)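 MT-4 cells, spun 5 min at 1000 rpm, were resuspended at 6 × 10⁵ cells/mL and infected with HIV-1 IIIB or HIV-2 ROD. Compounds were added at the start in serial fivefold dilutions, in triplicate wells. Viability was read by MTT reduction at 540 and 690 nm five days post-infection. EC₅₀ is the concentration giving 50% protection from viral cytopathic effect, using the median OD of three wells.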"}, "[5]": {"test_system": "Human immunodeficiency virus 2", "test": "Antiviral activity against wild type Human immunodeficiency virus 2 ROD infected in human MT4 cells assessed as protection against virus-induced cytotoxicity after 5 days by MTT assay", "type": "functional, organism-based", "conditions": "Human immunodeficiency virus 2, ISOLATE ROD, MT4, 120 h", "summary_of_the_method": "as §1"}, "[6]": {"test_system": "Human immunodeficiency virus 2", "test": "Antiviral activity against Human immunodeficiency virus 2 ROD infected in human MT4 cells assessed as inhibition of viral replication", "type": "functional, organism-based", "conditions": "ISOLATE ROD", "summary_of_the_method": "as §1"}}, "note": "Activity calls are given as the source filed them. The rule behind the calls is not given here.", "data": [{"smiles": "CCc1c(CN2CCCc3ccccc32)nc(SCC(=O)c2ccccc2)[nH]c1=O", "values": [{"measurement": "IC50", "setting": "[1]", "value": 30.7, "unit": "µM"}, {"measurement": "selectivity ratio", "setting": "[2]", "value": 1220}, {"measurement": "CC50 at 120 h", "setting": "[3]", "value": 298, "unit": "µM"}, {"measurement": "EC50", "setting": "[4]", "value": 0.24, "unit": "µM"}, {"measurement": "EC50", "setting": "[5]", "value": "> 298", "unit": "µM"}, {"measurement": "inhibition", "setting": "[6]", "value": "inactive"}]}, {"smiles": "O=C(CSc1nc(CN2CCCc3ccccc32)cc(=O)[nH]1)c1ccc(Cl)cc1", "values": [{"measurement": "selectivity ratio", "setting": "[2]", "value": "< 1"}, {"measurement": "CC50 at 120 h", "setting": "[3]", "value": 75.6, "unit": "µM"}, {"measurement": "EC50", "setting": "[4]", "value": "> 75.6", "unit": "µM"}, {"measurement": "EC50", "setting": "[5]", "value": "> 75.6", "unit": "µM"}, {"measurement": "inhibition", "setting": "[6]", "value": "inactive"}]}, {"smiles": "Cc1c(CN2CCCc3ccccc32)nc(SCC(=O)c2ccc(F)cc2)[nH]c1=O", "values": [{"measurement": "selectivity ratio", "setting": "[2]", "value": 34}, {"measurement": "CC50 at 120 h", "setting": "[3]", "value": 15.4, "unit": "µM"}, {"measurement": "EC50", "setting": "[4]", "value": 0.46, "unit": "µM"}, {"measurement": "EC50", "setting": "[5]", "value": "> 15.4", "unit": "µM"}, {"measurement": "inhibition", "setting": "[6]", "value": "inactive"}]}]}
